Here are results for 15 compounds from ChEMBL document CHEMBL1134250, “Inhibition of neuronal nitric oxide synthase by 7-methoxyindazole and related substituted indazoles” (Bioorg Med Chem Lett, 2001).

Structures are written as SMILES.

As a reminder, the IC50 is the point on the concentration scale where inhibition reaches its midpoint. Low readings indicate inhibition by little substance, high ones a need for much substance. For orientation: inhibition means the share of the control response that was lost under treatment. Read a low inhibition as little suppression.

The test system of assay [1] is Mus musculus. Put plainly: Effect of l-Arginine on Antinociceptive activity in mice(ip) at a dose of 50 mg/kg (p<0.05). Type of assay: functional.
The subject of assay [2] is Mus musculus. Put plainly: Antinociceptive activity in Writhing test in mice(ip) at a dose of 50 mg/kg (p<0.001). Type of assay: functional. (An intraperitoneal irritant provokes the stretching counted in writhing tests.)
The subject of assay [3] is Mus musculus. Description: Antinociceptive activity in Writhing test in mice(ip) at a dose of 25 mg/kg (p<0.05). Type of assay: functional.
Assay [4] relates to Mus musculus. Description: Antinociceptive activity in Writhing test in mice(ip) at a dose of 10 mg/kg (p<0.05). Type of assay: functional.
The target of assay [5] is T1, Nitric oxide synthase 1 (Rattus norvegicus, UniProt P29476). Put plainly: In vitro inhibitory concentration against rat cerebellar neuronal nitric oxide synthase.
T1 sequence (P29476 whole entry): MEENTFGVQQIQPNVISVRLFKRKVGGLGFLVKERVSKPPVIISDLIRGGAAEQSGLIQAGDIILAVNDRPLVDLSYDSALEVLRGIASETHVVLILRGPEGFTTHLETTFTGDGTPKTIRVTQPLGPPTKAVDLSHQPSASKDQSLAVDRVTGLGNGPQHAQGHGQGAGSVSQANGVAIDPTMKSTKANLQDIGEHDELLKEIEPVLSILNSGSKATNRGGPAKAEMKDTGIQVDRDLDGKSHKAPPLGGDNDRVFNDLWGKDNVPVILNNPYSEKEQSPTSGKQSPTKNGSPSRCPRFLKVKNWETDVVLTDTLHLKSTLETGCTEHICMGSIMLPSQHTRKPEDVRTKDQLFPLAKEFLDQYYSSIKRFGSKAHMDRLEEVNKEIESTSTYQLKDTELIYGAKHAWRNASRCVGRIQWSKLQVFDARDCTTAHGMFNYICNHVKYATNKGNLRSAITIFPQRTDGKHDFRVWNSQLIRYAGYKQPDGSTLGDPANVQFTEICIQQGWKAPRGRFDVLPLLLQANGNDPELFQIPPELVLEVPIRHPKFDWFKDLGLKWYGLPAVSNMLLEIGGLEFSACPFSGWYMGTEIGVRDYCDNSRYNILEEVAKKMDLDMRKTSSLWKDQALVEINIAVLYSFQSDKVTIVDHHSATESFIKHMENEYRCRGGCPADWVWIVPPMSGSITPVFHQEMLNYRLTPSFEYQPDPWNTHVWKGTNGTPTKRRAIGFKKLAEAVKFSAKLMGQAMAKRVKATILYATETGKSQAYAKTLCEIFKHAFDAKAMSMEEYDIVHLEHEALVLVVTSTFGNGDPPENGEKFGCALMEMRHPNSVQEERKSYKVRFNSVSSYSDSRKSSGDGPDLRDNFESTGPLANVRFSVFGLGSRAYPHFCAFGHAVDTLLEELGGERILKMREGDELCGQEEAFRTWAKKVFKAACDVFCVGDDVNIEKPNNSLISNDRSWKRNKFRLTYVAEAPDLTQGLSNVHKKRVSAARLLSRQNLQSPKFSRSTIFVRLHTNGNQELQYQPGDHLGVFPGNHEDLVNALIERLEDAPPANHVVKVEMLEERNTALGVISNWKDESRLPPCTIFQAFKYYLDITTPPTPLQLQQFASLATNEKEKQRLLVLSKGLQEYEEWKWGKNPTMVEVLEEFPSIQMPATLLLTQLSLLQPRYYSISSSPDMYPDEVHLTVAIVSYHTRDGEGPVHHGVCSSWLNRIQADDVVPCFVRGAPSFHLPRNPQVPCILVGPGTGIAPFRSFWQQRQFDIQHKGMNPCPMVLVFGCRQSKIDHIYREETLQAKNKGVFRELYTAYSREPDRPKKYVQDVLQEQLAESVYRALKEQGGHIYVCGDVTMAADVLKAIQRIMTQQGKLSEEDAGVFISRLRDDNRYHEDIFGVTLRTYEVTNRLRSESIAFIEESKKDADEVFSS
Assay [6] concerns the target Nitric oxide synthase 1 (Rattus norvegicus) (UniProt P29476). Description: In vitro percent inhibition of rat cerebellar neuronal nitric oxide synthase at a concentration of 100 uM. A digest of the protocol: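 Rat cerebellar homogenate nNOS, assayed as L-[3H]arginine to L-[3H]citrulline conversion (1 mM CaCl2, 200 μM β-NADPH, 0.88 μM L-arginine, 0.12 µM L-[3H]arginine, 15 min, 37 °C). Compound at 100 µM in ethanol or DMSO vehicle. Result given as % inhibition.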

Assay [7] addresses T1, Nitric oxide synthase 1. Put plainly: In vitro inhibitory concentration against rat cerebellar neuronal nitric oxide synthase; no effect. A digest of the protocol: (§1)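 Rat cerebellum homogenate nNOS. L-[3H]arginine to L-[3H]citrulline conversion with 1 mM CaCl2, 200 μM β-NADPH, 0.88 μM L-arginine and 0.12 µM L-[3H]arginine, 15 min at 37 °C. Vehicle ethanol or DMSO 0.4–0.8%. IC50 from inhibition curves at 0.1, 1, 10 and 100 µM. Mean ± SEM, 1–6 experiments.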

The target in assay [8] is Nitric oxide synthase 1 (Rattus norvegicus) (UniProt P29476). Put plainly: Ex vivo inhibition of rat cerebellar neuronal nitric oxide synthase after intraperitoneal administration in rats. The assay is classed as functional, organism-based. The note with it: concentration not given here. The gist of the method: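 Rats, n=6, received 50 mg/kg ip in arachis oil. Cerebellum removed 30 min later. nNOS activity measured ex vivo as L-[3H]arginine to L-[3H]citrulline conversion. Expressed as % inhibition.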
Sequence of Nitric oxide synthase 1 (Rattus norvegicus) (P29476 whole entry): as above

For assay [9], the target named is T1, Nitric oxide synthase 1. Description: In vitro inhibitory concentration against rat cerebellar neuronal nitric oxide synthase; No effect. A digest of the protocol: as §1
Assay [10] relates to Mus musculus. Description: Antinociceptive activity in Writhing test in mice(ip) at a dose of 15 mg/kg (p<0.001).

With `COc1cccc2c[nH]nc12`, the No. of writhes in the assay with Mus musculus [1] turned out to be 10.6; in the assay with Mus musculus [2] it was 4.7; in the assay with Mus musculus [3], 12.2; with Mus musculus [4], 15.4. On Nitric oxide synthase 1 [5], the IC50 is 6.3 µM. In assay [6], this compound displayed an inhibition of 80%.

For the compound `COc1cccc2c(I)[nH]nc12`, the IC50 result at Nitric oxide synthase 1 [7] is listed as “Not Active”. Also, the inhibition in [6] came out at 0%.

`Cc1ccc2cn[nH]c2c1` displayed a half-maximal inhibitory concentration (IC50) against Nitric oxide synthase 1 [5] of over 100 µM.

In the assay on Mus musculus [2], `O=[N+]([O-])c1cccc2cn[nH]c12` [7-NITROINDAZOLE] gave a No. of writhes of 6.2. The same compound came in with an inhibition in assay [8] of 92%.

For the compound `COc1ccc2c[nH]nc2c1`, the concentration for half-maximal inhibition (IC50) result at Nitric oxide synthase 1 [9] is given as “Not Active”. Besides, the inhibition in [6] was found to be 0%.

As to `CCOc1cccc2c[nH]nc12`, the 50% inhibitory concentration (IC50) against Nitric oxide synthase 1 [5] stood at 100 µM. The compound also had an inhibition in [6] of 50%.

In the case of `Clc1ccc2cn[nH]c2c1`, at Nitric oxide synthase 1 [5], the IC50 amounted to 28 µM.

Turning to `FC(F)(F)c1ccccc1-n1ccnc1`, at Nitric oxide synthase 1 [5], half-maximal inhibition (IC50) was put at 30 µM. The compound further came in with an inhibition in assay [8] of 45%.

At Nitric oxide synthase 1 [5], `COc1cccc2[nH]ncc12` had an IC50 of over 100 µM. The same compound had an inhibition in assay [6] of 30%.

Consider `c1ccc(COc2cccc3c[nH]nc23)cc1`, for which, at Nitric oxide synthase 1 [7], the IC50 result was “Not Active”. In addition, the inhibition in [6] is 0%.

Turning to `CC(=O)Oc1ccccc1C(=O)O` [ASPIRIN], the No. of writhes in the assay on Mus musculus [10] amounted to 3.5.

`Oc1cccc2cn[nH]c12` had an IC50 on Nitric oxide synthase 1 [5] of over 100 µM. In assay [6], this compound returned an inhibition of 7%.

Compound `Brc1ccc2[nH]ncc2c1` yielded an IC50 against Nitric oxide synthase 1 [5] of 75 µM.

In turn, `COc1ccc2[nH]ncc2c1` returned an IC50 on Nitric oxide synthase 1 [5] of over 100 µM. Also, the inhibition in assay [6] was 25%.

Consider `Fc1ccc2[nH]ncc2c1`, for which, on Nitric oxide synthase 1 [5], the IC50 was over 100 µM.
